# How the values were obtained:
# Format in all cases: functional, cell-based
# [1] = system: HepG2; assay: Antiproliferative activity against human HepG2 cells after 48 hrs by SRB method; settings: HepG2, 48 h
# In short: (§1)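 SRB assay. Cells in DMEM high glucose with 10% FBS were seeded at 5000/well and grown 24 h; a day-0 plate was fixed at that point. Compounds were added in triplicate for 48 h. IC50 came from nonlinear regression of dose–response curves from at least two independent experiments.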
# [2] = system: A549; assay: Antiproliferative activity against human A549 cells after 48 hrs by SRB method; settings: A549, 48 h
# In short: as §1, with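 “h. Cells were fixed with TCA at 4 °C for 1 h, stained with 0.4% SRB, and the dye was solubilized in 10 mM Tris pH 10.4. OD was read at 515 nm with day-0 OD subtracted.” for “h.”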
# [3] = system: MCF7; assay: Antiproliferative activity against human MCF7 cells after 48 hrs by SRB method; settings: MCF7, 48 h; in short: as §1
# [4] = system: SW480; assay: Antiproliferative activity against human SW480 cells after 48 hrs by SRB method; settings: SW480, 48 h; in short: as §1
# [5] = Antiproliferative activity against human CNE2 cells after 48 hrs by SRB method; settings: CNE-2, 48 h; in short: as §1
Structure (SMILES),IC50 [1],IC50 [2],IC50 [3],IC50 [4],IC50 [5]
COc1ccc(C(=O)/C=C/c2ccccc2-c2ccc(F)nc2)cc1,8.2 µM,> 50 µM,13 µM,10 µM,13 µM
COc1ccc(CNC(=O)c2ccccc2-c2ccc(F)cc2)cc1OC,> 50 µM,> 50 µM,> 50 µM,> 50 µM,> 50 µM
COc1ccc(C(=O)/C=C/c2ccccc2-c2ccc(F)cc2)cc1OC,6.6 µM,7.5 µM,7.1 µM,8.3 µM,7.6 µM
COc1cc(CNC(=O)c2ccccc2-c2ccc(F)cc2)cc(OC)c1OC,> 50 µM,> 50 µM,> 50 µM,> 50 µM,> 50 µM
COc1ccc(C(=O)/C=C/c2ccccc2-c2ccc(F)nc2)cc1OC,17 µM,17 µM,41 µM,15 µM,17 µM
COc1cc(C(=O)/C=C/c2ccccc2-c2ccc(F)cc2)cc(OC)c1OC,12 µM,2.2 µM,9.1 µM,2.2 µM,3.8 µM
COc1ccc(C(=O)/C=C/c2ccccc2-c2ccc(F)cc2)cc1,6.3 µM,8.2 µM,8.8 µM,8.4 µM,9 µM
COc1ccc(CNC(=O)c2ccccc2-c2ccc(F)cc2)cc1,> 50 µM,> 50 µM,> 50 µM,> 50 µM,> 50 µM
COc1cc(C(=O)/C=C/c2ccccc2-c2ccc(F)nc2)ccc1O,9.9 µM,13 µM,27 µM,8.5 µM,19 µM
Cc1ccc(/C=C/C(=O)c2ccccc2-c2ccc(F)cc2)o1,12 µM,31 µM,23 µM,23 µM,14 µM
O=C(/C=C/c1ccccc1-c1ccc(F)nc1)c1cccc(O)c1,6.4 µM,6.9 µM,12 µM,7.4 µM,8.7 µM

# The next compounds have a lower IC50 [1] than those just listed; values first:
IC50 [1],IC50 [2],IC50 [3],IC50 [4],Structure (SMILES),IC50 [5]
3.1 µM,4.6 µM,5.4 µM,4.2 µM,COc1cc(C(=O)/C=C/c2ccccc2-c2ccc(F)cc2)ccc1O,4.8 µM
1.8 µM,3.2 µM,2 µM,1.6 µM,COc1ccc(C(=O)/C=C/c2ccccc2-c2ccc(F)nc2)cc1O,2.1 µM
1 µM,1.2 µM,2.8 µM,1.3 µM,COc1ccc(/C=C/C(=O)c2ccccc2-c2ccc(F)nc2)cc1OC,1.6 µM
0.6 µM,1.6 µM,1.1 µM,0.89 µM,COc1ccc(/C=C/C(=O)c2ccccc2-c2ccc(OC)c(OC)c2)cc1,0.32 µM
0.52 µM,1.1 µM,1.7 µM,2.4 µM,COc1ccc(OC)c(/C=C/C(=O)c2ccccc2-c2ccc(F)cc2)c1,0.75 µM
0.29 µM,0.93 µM,2.7 µM,0.33 µM,COc1ccc(/C=C/C(=O)c2ccccc2-c2ccc(F)nc2)cc1,0.16 µM
0.23 µM,0.19 µM,0.48 µM,0.17 µM,COc1ccc(/C=C/C(=O)c2ccccc2-c2ccc(OC)c(OC)c2OC)cc1O,0.16 µM
0.19 µM,0.94 µM,0.56 µM,0.34 µM,COc1ccc(C(=O)/C=C/c2ccccc2-c2ccc(F)cc2)cc1O,0.75 µM
0.15 µM,0.33 µM,1.2 µM,0.16 µM,COc1ccc(/C=C/C(=O)c2ccccc2-c2cccc(F)c2)cc1OC,0.65 µM
0.097 µM,0.58 µM,0.83 µM,0.2 µM,COc1ccc(/C=C/C(=O)c2ccccc2-c2cccnc2)cc1,0.064 µM

# Reference: ChEMBL document CHEMBL3393048, “Discovery of potent cytotoxic ortho-aryl chalcones as new scaffold targeting tubulin and mitosis with affinity-based fluorescence” (J Med Chem, 2014)
